Measured values taken from ChEMBL document CHEMBL1671778, “Synthesis and serotonin transporter activity of 1,3-bis(aryl)-2-nitro-1-propenes as a new class of anticancer agents” (Bioorg Med Chem, 2011).
pEC50, pIC50: −log10 of the molar value. Calls of active or inactive are those of the source. The rule behind the calls is not given here.

Legend:
MUTU-I [1] = test: Induction of apoptosis in human chemosensitive MUTU-I cells assessed as induction of PARP cleavage at 10 uM after 4 hrs; format: functional, cell-based
How it was run: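 PARP cleavage by Western blot: 5x10^6 cells pelleted (500 ×g, 5 min), washed, and lysed in Laemmli buffer with protease inhibitors. Lysates run on 8% SDS-PAGE, transferred to PVDF, and probed with anti-PARP detecting full-length 113 kDa and cleaved 85 kDa forms. HRP secondary antibody, chemiluminescence detection.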

[2] = Cytotoxicity against human chemosensitive MUTU-I cells expressing SERT assessed as decrease in cell viability 10 or 50 uM after 24 hrs Alamar blue assay
MUTU-I [3] = test: Induction of apoptosis in human chemosensitive MUTU-I cells assessed as caspase 3/7 activation at 10 uM after 4 hrs; format: functional, cell-based
MUTU-I [4] = test: Induction of apoptosis in human chemosensitive MUTU-I cells assessed as chromatin condensation and membrane bledding at 10 uM after 4 hrs; format: functional, cell-based
How it was run: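 Cells at 3x10^5 cells/mL exposed for 4 h or 8 h. 150 µl aliquots were cytocentrifuged onto slides (500 ×g, 2 min), air-dried, methanol-fixed, and stained with eosin Y and methylene blue. Morphology was examined by light microscopy at 60x.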

[5] = target: T1, Sodium-dependent serotonin transporter (Homo sapiens, UniProt P31645); conditions: HEK293, at 100 µM
Target sequence in this assay (P31645 whole entry, looked up): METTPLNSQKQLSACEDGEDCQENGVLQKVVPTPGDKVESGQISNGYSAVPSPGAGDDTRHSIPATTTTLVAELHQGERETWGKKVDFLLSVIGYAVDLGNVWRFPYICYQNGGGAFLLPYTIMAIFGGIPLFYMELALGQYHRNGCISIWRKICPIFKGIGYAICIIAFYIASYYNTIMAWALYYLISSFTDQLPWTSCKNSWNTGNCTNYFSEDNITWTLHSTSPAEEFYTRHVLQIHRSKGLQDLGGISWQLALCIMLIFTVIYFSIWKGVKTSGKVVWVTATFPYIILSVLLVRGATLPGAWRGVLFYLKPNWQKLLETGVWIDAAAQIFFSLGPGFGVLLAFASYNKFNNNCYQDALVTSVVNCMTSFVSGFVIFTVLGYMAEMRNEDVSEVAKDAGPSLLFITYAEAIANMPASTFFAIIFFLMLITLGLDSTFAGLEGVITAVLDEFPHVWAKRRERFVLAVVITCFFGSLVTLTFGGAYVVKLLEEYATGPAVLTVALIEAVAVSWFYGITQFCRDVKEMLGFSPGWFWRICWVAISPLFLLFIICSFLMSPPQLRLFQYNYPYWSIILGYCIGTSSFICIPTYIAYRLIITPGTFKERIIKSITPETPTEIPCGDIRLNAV

SH-SY5Y [6] = test: Cytotoxicity against human SH-SY5Y cells expressing human SERT assessed as decrease in cell viability after 48 hrs neutral red dye assay; format: functional, cell-based
[7] = target: T1, Sodium-dependent serotonin transporter; test: Inhibition of [3H]-serotonin reuptake at human SERT expressed in HEK293 cells after 15 to 20 mins by fluorescence neurotransmitter transporter assay; format: cell-based
Target sequence in this assay (P31645 whole entry): as the sequence (P31645 whole entry, looked up) above

DG-75 [8] = test: Antiproliferative activity against human DG75 cells after 24 hrs Alamar blue assay; format: functional, cell-based; conditions: DG-75, 24 h
How it was run: (§1)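 Alamar Blue viability: 1-5x10^4 cells/well treated 24 h, then Alamar Blue (pre-warmed) 4-6 h at 37 °C in the dark. Fluorescence read at 590 nm (excitation 544 nm), background of medium plus dye subtracted, untreated cells = 100% viability. Miconazole 10 µM as cell-death control. Range 1 µM-1 mM, triplicate on two independent days. pEC50 from non-linear sigmoidal regression.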

SH-SY5Y [9] = test: Antiproliferative activity against human SH-SY5Y cells after 24 hrs Alamar blue assay; format: functional, cell-based; how it was run: as §1
DG-75 [10] = test: Induction of apoptosis in human chemoresistant DG75 cells assessed as formation of apoptotic bodies by propidium iodide FACS analysis; format: functional, cell-based
HEK293 [11] = test: Cytotoxicity against human HEK293 cells assessed as decrease in cell viability after 48 hrs neutral red dye assay; format: functional, cell-based; conditions: HEK293, 48 h
How it was run: (§2)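 5x10^4 cells/well grown to sub-confluence (24-36 h), then exposed to compound 48 h. Neutral red dye 3+1 h, solubilised in 50% ethanol/1% acetic acid, absorbance 540 nm (690 nm background). Viability as percent of vehicle-treated cells; pEC50 by non-linear sigmoidal regression over 4 concentrations, triplicate on two independent days. Controls 30 mM sodium azide, 2% Triton-X. HEK293-hSERT cells kept in Geneticin, used up to 30 passages.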

PBMC = test: Cytotoxicity against human PBMC cells assessed as decrease in cell viability 10 or 50 uM after 24 hrs Alamar blue assay; format: cell-based
How it was run: (§3)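 1-5x10^4 cells/200 µl given 10 or 50 µM for 24 h (MUTU-I, MDA-MB231, PBMC) or […]. Alamar Blue at 37 °C in the dark 4-6 h, then fluorescence read with 544/590 nm. Media-only background subtracted; untreated cells set as 100% viability. Mean of six points (triplicate, two independent days). PBMCs from a healthy donor, isolated by ficoll density separation.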

DG-75 [12] = test: Cytotoxicity against human chemoresistant DG75 cells expressing SERT assessed as decrease in cell viability 10 or 50 uM after 72 hrs Alamar blue assay; format: functional, cell-based; how it was run: as §3
[13] = Induction of apoptosis in human chemosensitive MUTU-I cells assessed as formation of apoptotic bodies by propidium iodide FACS analysis; format: functional, cell-based
[14] = target: T1, Sodium-dependent serotonin transporter; conditions: HEK293, at 1 µM
Target sequence in this assay (P31645 whole entry, looked up): as above

MDA-MB-231 = test: Cytotoxicity against human MDA-MB-231 cells assessed as decrease in cell viability 10 or 50 uM after 24 hrs Alamar blue assay; format: functional, cell-based; how it was run: as §3
HEK293 [15] = test: Cytotoxicity against human HEK293 cells expressing human SERT assessed as decrease in cell viability after 48 hrs neutral red dye assay; format: functional, cell-based; conditions: HEK293, 48 h; how it was run: as §2

SMILES | Activity (MUTU-I [1]) | pIC50 [2] | Activity (MUTU-I [3]) | Activity (MUTU-I [4]) | inhibition [5] [%] | pEC50 (SH-SY5Y [6]) | pIC50 [7] | pEC50 (DG-75 [8]) | pEC50 (SH-SY5Y [9]) | pEC50 (DG-75 [10]) | pEC50 (HEK293 [11]) | Activity (PBMC) | Activity (DG-75 [12]) | pEC50 (DG-75 [12]; DG-75, 72 h) | pEC50 [13] | inhibition [14] [%] | Activity (MDA-MB-231) | pEC50 (HEK293 [15])
CC(=O)O[C@H]1C(=O)[C@@]2(C)[C@H]([C@H](OC(=O)c3ccccc3)[C@]3(O)C[C@H](OC(=O)[C@H](O)[C@@H](NC(=O)c4ccccc4)c4ccccc4)C(C)=C1C3(C)C)[C@]1(OC(C)=O)CO[C@@H]1C[C@@H]2O [PACLITAXEL] | inactive | 8.00 | inactive | inactive |  |  |  |  |  |  |  |  |  |  |  |  |  | 
CSc1ccc(CC(Cc2ccc(SC)cc2)NC=O)cc1 |  |  |  |  | 85 | 4.50 | 4.80 | 2.30 | 4.50 | 5.00 | < 2.00 | Non-toxic | Active | 4.50 | 4.89 | 5 | Active | 4.00
